Sampled rows, rich in hits. Any-hit rate of the full collection: about 5.9%.
Pf Dd2 growth = inhibitors of Plasmodium falciparum Dd2 growth | P. falciparum Dd2 growth, SYBR Green, 72 h; stronger effect = lower value | activity change, % at 10 µM | hit rate 2.3% among 94,000 | AID 1159554; in the data active = activity change below about -80%; inconclusive = no clear call, values can overlap the other calls
IDH1 R132H inh = inhibitors of human IDH1 R132H. inhibition, % at 10 µM. O75874. AID 624101. IDH1 R132H reductase, diaphorase/resazurin fluorescence, 60 min. hit rate 0.18% among 70,000; in the data active = inhibition above about 34%; inconclusive = no clear call, values can overlap the other calls; inactive = below about 11%;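 also: 0% = DMSO and 100% = no enzyme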
T cruzi growth-1 = blocks T. cruzi growth in NIH3T3 culture; T. cruzi beta-gal in NIH3T3, GalScreen luminescence, 90 h; inhibition, % at 8.34 µM; hit rate 5.9% among 77,000;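 active = mean inhibition above about 93%, with at least 55% of replicates each passing it, limit read from the data, passing the limit was not always enough; inconclusive = only one of those two conditions holds; inactive = neither condition holds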
GASC1 inh = inhibitors of human demethylase GASC-1 KDM4C; Q9H3R0; GST-KDM4C 2-372, H3K9me3 peptide, LANCE TR-FRET; inhibition, % at 12.5 µM; hit rate 0.15% among 96,000; AID 720574;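 active = mean replicate inhibition above about 25%, with at least 55% of replicates also reaching it, limit read from the data, passing the limit was not always enough; inconclusive = only one of those two conditions met; inactive = neither condition met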
Target sequence (Q9H3R0 2-372 limits assumed): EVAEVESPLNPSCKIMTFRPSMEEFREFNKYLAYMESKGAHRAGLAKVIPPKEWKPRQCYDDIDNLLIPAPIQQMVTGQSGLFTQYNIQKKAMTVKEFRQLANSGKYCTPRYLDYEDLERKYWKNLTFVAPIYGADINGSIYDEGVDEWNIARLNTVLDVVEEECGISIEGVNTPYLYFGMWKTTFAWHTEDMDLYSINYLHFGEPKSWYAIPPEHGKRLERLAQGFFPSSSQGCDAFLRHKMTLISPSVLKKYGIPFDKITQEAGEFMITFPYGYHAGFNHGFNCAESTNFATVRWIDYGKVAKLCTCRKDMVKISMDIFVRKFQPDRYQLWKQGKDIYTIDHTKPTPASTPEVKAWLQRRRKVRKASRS
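System: N-terminal GST-fused human GASC-1 (KDM4C) fragment, residues 2-372; amount: enzyme final amount 10 nM; incubation: reaction 30 min RT, detection step 1 h RT; medium: HEPES buffer, pH 7.5, plus ascorbate; technique: LANCE TR-FRET, Eu antibody, ULight-streptavidin, EDTA, ex 340 nm, em 618/671 nm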
T cruzi growth-2 = Trypanosoma cruzi proliferation inhibition; shares compounds with T cruzi growth-1; inhibition, % at 8.35 µM; T. cruzi beta-gal in NIH3T3, GalScreen luminescence, 90 h; hit rate 72% among 5,600;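 active = mean replicate inhibition above about 95% and at least 55% of replicates individually reaching it, limit read from the data; inconclusive = only one of the two criteria is met; inactive = neither criterion is met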
T cruzi growth-3 = inhibitors of T. cruzi proliferation; shares compounds with T cruzi growth-1; T. cruzi beta-gal in NIH3T3, GalScreen luminescence, 90 h; inhibition, % at 2.09 µM; hit rate 21% among 5,600;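 active = mean inhibition above about 95%, with at least 55% of replicates also reaching it, limit read from the data; inconclusive = meets just one of the two conditions; inactive = meets neither condition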;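 also: plate controls were neutral control median for no effect and positive control median for full effect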
NIH3T3 tox = kills mouse NIH/3T3 fibroblasts | shares compounds with T cruzi growth-1 | NIH/3T3 viability, CellTiter-Glo ATP luminescence, 90 h | cytotoxicity (signal decrease), % at 8.35 µM | hit rate 14% among 5,600 | AID 651742;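 active = mean signal decrease across replicates above about 35% based on untreated-well scatter, with enough replicates individually passing, limit read from the data; inconclusive = no rule stated though some were filed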;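 also: 0% = median of neutral control wells and 100% = median of positive control wells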
NIH3T3 tox 2 = cytotoxicity in mouse NIH/3T3 fibroblasts; shares compounds with T cruzi growth-1; NIH/3T3 viability, CellTiter-Glo ATP luminescence, 90 h; inhibition, % at 24.9 µM; hit rate 56% among 5,600; AID 651744;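 active = mean loss of cell viability signal at or above a set limit, and enough replicates individually reaching it; inconclusive = meets only the mean limit or only the replicate share; inactive = meets neither condition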;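 also: 0% = median of neutral control wells and 100% = median of positive control wells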
An asterisk follows results filed as active; ? = inconclusive; . = no result shown; ! = not active in a repeat.

SMILES	Pf Dd2 growth	IDH1 R132H inh	T cruzi growth-1	GASC1 inh	T cruzi growth-2	T cruzi growth-3	NIH3T3 tox	NIH3T3 tox 2
C[C@H](CO)N1C[C@H](C)[C@@H](CN(C)S(=O)(=O)c2cccs2)Oc2ccc(NC(=O)Nc3ccc(F)cc3)cc2C1=O	-15	1	-49	-2	.	.	.	.
C[C@H](CO)N1C[C@H](C)[C@H](CN(C)C(=O)Nc2ccc(C(F)(F)F)cc2)OCCCC[C@H](C)Oc2ccc(NC(=O)Nc3ccc(F)cc3)cc2C1=O	59	3	?	0	.	.	.	.
CC(C)C#Cc1ccc([C@H]2[C@H]3CN(C(=O)NC(C)C)CCCCN3[C@H]2CO)cc1	11	.	54	-1	.	.	.	.
C[C@H]1CCCCO[C@@H](CN(C)C(=O)Nc2ccc(C(F)(F)F)cc2)[C@@H](C)CN([C@@H](C)CO)C(=O)c2cc(NS(=O)(=O)c3ccc(F)cc3)ccc2O1	-46	.	87	0	.	.	.	.
Cc1ccccc1S(=O)(=O)N(C)C[C@@H]1OCc2ccccc2-c2ccccc2C(=O)N([C@@H](C)CO)C[C@H]1C	-52	.	87	0	.	.	.	.
O=C(c1ccncc1)N1CCCCN2[C@H](C1)[C@@H](c1ccc(C#Cc3ccccn3)cc1)[C@@H]2CO	15	.	108*	1	105*	13	3	5
C[C@H]1CCCCO[C@@H](CN(C)C(=O)c2ccccc2)[C@@H](C)CN([C@@H](C)CO)C(=O)c2cc(NC(=O)Nc3ccc(F)cc3)ccc2O1	-68	1	?	-3	115*	12	3	15
C[C@@H]1CN([C@@H](C)CO)S(=O)(=O)c2ccc(Br)cc2O[C@H]1CN(C)Cc1ccccn1	19	-3	107*!	0	89	17	5	53*
COc1cccc(NC(=O)CC2OCCN(Cc3ccccc3)C2=O)c1 (stereo not drawn)	.	0	.	.	.	.	.	.
Cc1cccc(S(=O)(=O)N2CCCCN3[C@H](CO)[C@H](c4ccc(C#C[C@H](C)O)cc4)[C@@H]3C2)c1	-30	.	74	-1	.	.	.	.
O=C(OCc1ccccc1[N+](=O)[O-])c1cccc(-c2nnc(-c3ccccc3)o2)c1	.	1	.	.	.	.	.	.
N#C[C@@H]1[C@H](c2ccc(C#Cc3ccc(F)cc3)cc2)[C@@H](CO)N1C(=O)C1CC1	-32	.	103*	1	105*	108*	1	98*
COc1ccc2c(c1)O[C@@H]1COc3cc4c(cc3[C@]1(O)C2=O)OCO4	.	0	.	.	.	.	.	.
Cc1cccc(-c2ccc([C@@H]3[C@H]4CN(Cc5cncnc5)CCCCN4[C@H]3CO)cc2)c1	16	.	103*	0	78	-14	12	102*
N#C[C@H]1N[C@@H](CO)[C@@H]1c1ccc(C#Cc2ccccc2F)cc1	-8	.	99*	-1	97*	91	0	106*
CC(=O)N(C)C[C@H]1Oc2cc(C#Cc3ccccn3)ccc2S(=O)(=O)N([C@H](C)CO)C[C@@H]1C	24	0	-5	8	.	.	.	.
C[C@H](O)C#Cc1ccc([C@H]2[C@@H](CO)N3CCCCN(S(=O)(=O)c4ccccc4)C[C@H]23)cc1	-17	.	19	0	.	.	.	.
COc1ccc(NC(=O)Nc2ccc3c(c2)C(=O)N([C@@H](C)CO)C[C@@H](C)[C@@H](CN(C)C(=O)Nc2cccc4ccccc24)OCCCC[C@@H](C)O3)cc1	-70	.	?	-5	103*	74	6	-9
COc1ccc(NC(=O)N2CCCCN3[C@H](C2)[C@@H](c2ccc(C#Cc4ccccn4)cc2)[C@@H]3CO)cc1	-16	.	103*	-1	103*	94	9	38*
COc1ccc(-c2ccc3c(c2)[C@@H]2[C@@H](CCN2C(=O)c2ccc(F)cc2)[C@@H](CO)N3C)cc1	-11	.	24	2	.	.	.	.
COc1cccc(NC(=O)COc2ccccc2C(=O)Nc2c(C)cccc2C)c1	.	0	.	.	.	.	.	.
C[C@H](CO)N1C[C@H](C)[C@@H](CN(C)Cc2ccccc2)Oc2ccc(NC(=O)Nc3ccc(C(F)(F)F)cc3)cc2C1=O	-20	3	30	1	.	.	.	.
CC(C)CC#Cc1ccc2c(c1)O[C@H](CN(C)C(=O)c1ccccc1)[C@@H](C)CN([C@H](C)CO)S2(=O)=O	-57	2	.	-2	.	.	.	.
CC(C)C#Cc1ccc2c(c1)O[C@H](CN(C)CC1CC1)[C@H](C)CN([C@@H](C)CO)S2(=O)=O	-38	0	51	0	.	.	.	.
CC1=CC(C)(C)Nc2ccc(OC(=O)CN3C(=O)c4cccc([N+](=O)[O-])c4C3=O)cc21	.	0	.	.	.	.	.	.
SMILES	Pf Dd2 growth	IDH1 R132H inh	T cruzi growth-1	GASC1 inh	T cruzi growth-2	T cruzi growth-3	NIH3T3 tox	NIH3T3 tox 2
C[C@H](CO)N1C[C@H](C)[C@H](CN(C)C(=O)Nc2ccc3c(c2)OCO3)Oc2cc(C#Cc3cccnc3)ccc2S1(=O)=O	?	-10	101*	-2	48	-12	-3	8
COc1ccc(S(=O)(=O)Nc2ccc3c(c2)CC(=O)N([C@H](C)CO)C[C@H](C)[C@@H](CN(C)Cc2ccccc2)O3)cc1	-35	-6	99*	0	104*	45	-10	-17
O=C(C[C@H]1CC[C@H]2[C@@H](COC[C@H](O)CN2Cc2cccc(Cl)c2)O1)N1CCCCC1	4	.	122*	2	78	30	0	10
C[C@H]1CN([C@@H](C)CO)S(=O)(=O)c2ccc(C#CC3CCCC3)cc2O[C@@H]1CN(C)C	-69	-1	100*	0	105*	53	-4	104*
C[C@@H]1CN([C@@H](C)CO)C(=O)c2cc(NS(=O)(=O)c3cccs3)ccc2O[C@@H]1CN(C)CC1CC1	8	2	99*	-1	77	32	17	10
Cc1nc([N+](=O)[O-])c(Sc2nc3ncc(Cl)cc3[nH]2)n1Cc1ccccc1	.	0	.	.	.	.	.	.
COC(=O)c1cc(OC)c(OC)cc1NC(=O)COc1ccccc1F	.	0	.	.	.	.	.	.
COc1ccc(-c2ccc3c(c2)O[C@@H](CN(C)C(=O)Nc2ccccc2F)[C@@H](C)CN([C@H](C)CO)S3(=O)=O)cc1	-86*	0	97*	14	106*	57	48*	39*
Cc1ccc(S(=O)(=O)Nc2ccc3c(c2)C(=O)N([C@H](C)CO)C[C@H](C)[C@@H](CN(C)C(=O)Nc2ccccc2)OCCCC[C@@H](C)O3)cc1	-18	0	-98	0	.	.	.	.
COCC#Cc1ccc2c(c1)O[C@@H](CN(C)Cc1ccncc1)[C@H](C)CN([C@H](C)CO)S2(=O)=O	-4	-3	109*	6	100*	91	11	63*
CC(C)NC(=O)Nc1ccc2c(c1)CC(=O)N([C@H](C)CO)C[C@H](C)[C@H](CN(C)Cc1ccc(Oc3ccccc3)cc1)O2	-42	1	71	0	.	.	.	.
O=C(O)c1cc(NS(=O)(=O)c2cccc3cccnc23)ccc1O	.	0	.	.	.	.	.	.
C[C@@H]1CN([C@@H](C)CO)C(=O)c2cc(NS(=O)(=O)c3ccc(Cl)cc3)ccc2O[C@@H]1CN(C)Cc1ccc(C(F)(F)F)cc1	8	1	126*	-4	96*	46	68*	104*
C[C@H]1CN([C@@H](C)CO)C(=O)c2cc(NC(=O)Cc3cn(C)c4ccccc34)ccc2O[C@H]1CN(C)Cc1ccc(C(F)(F)F)cc1	-5	0	?	-1	101*	47	-10	34

High-throughput results (PubChem)
